The structures appear in SMILES notation.

This series can be described thus: Toxicity liver stage against HepG2, at 10uM. The class given is cell-based. More on the design: test concentration 10 uM, cell line HepG2-A16-CD81EGFP. The following applies: human, HepG2-A16-CD81EGFP cells; read-out: INHIBITION
The procedure, abridged: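 Uninfected HepG2-A16-CD81EGFP cells, 3 × 10^3 per well, 1536-well, plated on prespotted compound at 10 μM final, parasite-free screening media added to match infected plates; puromycin 10 μM positive, DMSO 0.5% negative; run in parallel with 48 h PbLuc assay at 37 °C, 5% CO2; viability by CellTiter-Glo luminescence, normalized to controls.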
For the compound `CN1Cc2nc[nH]c2C[C@H]1C(=O)NC1CCCCC1`, the cytotoxicity at 10 µM turned out to be 0.0515%.

Turning to `NC(=O)CN1C(=O)CO[C@H]2CN(Cc3ccccc3)C[C@H]21`, the cytotoxicity at 10 µM was found to be 0.67%.

`CC(C)CN1C[C@H](COCc2ccccc2)Oc2ncccc2C1=O`: the cytotoxicity at 10 µM was -57.4%.

For `CNC(=O)[C@@H]1[C@@H](c2ccccc2)CN2CCN(Cc3ccccn3)C[C@H]12`, the cytotoxicity at 10 µM stood at 8.76%.

Take `COC1CN(C(=O)NCC(N)=O)CCC(=O)N(C)c2ccccc21` (stereo unspecified): the cytotoxicity at 10 µM is -3.84%.

Take `O=C(CCN1C(=O)CC2(CCCC2)C1=O)NCCc1nccs1`: the cytotoxicity at 10 µM is 2.86%.

As for `CCCc1nnsc1C(=O)NCC(O)c1cccs1` (stereo unspecified), the cytotoxicity at 10 µM worked out at 4.15%.

With `O=S(=O)(NCC1(O)CCOCC1)c1ccccc1Br`, the cytotoxicity at 10 µM is -5.93%.

As to `CCOc1ccccc1NC(=O)NCCc1ccoc1`, the cytotoxicity at 10 µM was -1.18%.

In the case of `Cn1cc(C(=O)Nc2ccc3c(c2)N(C(=O)c2ccco2)CC3)nn1`, the cytotoxicity at 10 µM stood at 0.529%.

On to `c1cc(CN2CCC3(CC2)COC(COCC2CC2)C3)cs1` (stereo unspecified), for which the cytotoxicity at 10 µM is -0.272%.

Take `O=C(C1CCOC1)N1CCC2(CC1)COC2` (stereo unspecified): the cytotoxicity at 10 µM was 3.06%.

As for `O=C(C1CCCCC1)N1CCO[C@@H]2CNC[C@@H]21`, the cytotoxicity at 10 µM came to 8.82%.

`O=C(c1cc(-c2ccn(CC3CC3)n2)n2ccccc12)N1CCCO1`: the cytotoxicity at 10 µM was 5.07%.

As to `CNC(=O)c1cnc2n1CCN(C(=O)Cc1ccccn1)C2`, the cytotoxicity at 10 µM was 6.68%.

On to `CCN(C)c1ncnc2c1CCN(C(=O)[C@H]1CCCO1)CC2`, for which the cytotoxicity at 10 µM worked out at 3.38%.

For `O=C(c1ccccc1-n1cnnn1)N1CCC2(CC1)OCCO2`, the cytotoxicity at 10 µM stood at 1.5%.

For `Cn1c(=O)[nH]c(=O)n2c(CC(=O)Nc3ccc(Cl)c(Cl)c3)cnc12`, the cytotoxicity at 10 µM is 3.82%.

Turning to `CCC(CC)C(=O)NCc1cnn(CC)c1`, the cytotoxicity at 10 µM turned out to be 7.19%.

On to `Cn1cc(-c2cc(C(F)(F)F)nn2CCC#N)cn1`, for which the cytotoxicity at 10 µM came out at 6.5%.

In the case of `CCS(=O)(=O)N1CCCCC1c1nc(C)no1` (stereo unspecified), the cytotoxicity at 10 µM was determined as 7.03%.

As to `CC(C)n1cc(N2CC(C(=O)N3CCCC3)CC2=O)cn1` (stereo unspecified), the cytotoxicity at 10 µM came to 3.79%.

With `CC(C(=O)NCCCn1ccnc1)n1cc(Br)cn1` (stereo unspecified), the cytotoxicity at 10 µM was -13.8%.

With `Cc1ccc(C2CCCN(S(=O)(=O)N3CCOCC3)C2)nc1` (stereo unspecified), the cytotoxicity at 10 µM was found to be 4.25%.

For the compound `O=C1Nc2ccccc2CNC12CCN(CC1CC1)CC2`, the cytotoxicity at 10 µM is 6.03%.

As to `COc1ccc(Cn2cc(C(C)O)nn2)cc1` (stereo unspecified), the cytotoxicity at 10 µM was found to be 16.9%.

Consider `Cc1nnc(CSc2ccccn2)o1`, for which the cytotoxicity at 10 µM was 14.3%.

For `CC(C)c1nnc2n1CCN(C(C(N)=O)c1ccc(F)cc1)C2` (stereo unspecified), the cytotoxicity at 10 µM amounted to 1.54%.

On to `O=C1CCC(=O)N1CCn1nnc(-c2ccc(Br)cc2)n1`, for which the cytotoxicity at 10 µM is 4.26%.

Consider `O=C(CS(=O)(=O)Cc1cccc(Br)c1)Nc1cn[nH]c1`, for which the cytotoxicity at 10 µM amounted to 0.575%.

As to `CC(C)(C)c1nc2cc(NC(=O)Cn3ccc(=O)[nH]c3=O)ccc2o1`, the cytotoxicity at 10 µM is -7.07%.

On to `CCC(C)(C)NC(=O)COC(=O)c1cc(C)ccc1NC(=O)N(C)C`, for which the cytotoxicity at 10 µM is 1.12%.

With `Cc1noc(C)c1CNC(C)c1ccc(S(=O)(=O)N(C)C)cc1` (stereo unspecified), the cytotoxicity at 10 µM came to 2.47%.

As to `Cc1noc(C)c1CCC(=O)N1CCCC(n2ccnc2C)C1` (stereo unspecified), the cytotoxicity at 10 µM was 10.9%.

For `COc1cc2c(cc1OC)CCN(C(=O)Cn1nc(C)cc1C)CC2`, the cytotoxicity at 10 µM came out at 2.63%.

For the compound `O=C(NCC1(C(=O)O)CCC1)c1nnn(-c2ccc(F)cc2)c1C1CC1`, the cytotoxicity at 10 µM was -14.8%.

Take `COc1c(CNC2CCOc3c(F)cccc32)c(C)nn1C` (stereo unspecified): the cytotoxicity at 10 µM came to 7.5%.

Turning to `O=C(COc1cccc2c1CCC2=O)NCC(F)(F)F`, the cytotoxicity at 10 µM was -8.74%.

Regarding `CCn1cnnc1C1CCN(C(=O)c2cccc(-n3cccc3)c2)CC1`, the cytotoxicity at 10 µM turned out to be 4.56%.

Take `Cc1cc(NCC(=O)N(C)C)c(C(N)=O)cc1F`: the cytotoxicity at 10 µM was -2.64%.

Turning to `NC(=O)C1CCCN1C1CCN(C(=O)c2ccc3c(c2)OCO3)CC1` (stereo unspecified), the cytotoxicity at 10 µM came to 1.59%.

As to `CCCc1cc(C(=O)Nc2nc(SC)ns2)[nH]n1`, the cytotoxicity at 10 µM was -19.3%.

In the case of `CCOc1cccc(CCNC(=O)Cc2ccccc2O)n1`, the cytotoxicity at 10 µM is -2.55%.

With `COCCNC(=O)NC1(c2ccccc2F)CC1`, the cytotoxicity at 10 µM is -0.421%.

Take `Cc1nc(CNC(=O)Nc2c(C)n[nH]c2C)cs1`: the cytotoxicity at 10 µM was determined as 3.51%.

As for `COCCC(=O)N1CCc2cc(Cl)cc(Cl)c2C1`, the cytotoxicity at 10 µM was -13.1%.

`COC(=O)CCNC(=O)c1ccoc1CN1c2ccccc2CC1C` (stereo unspecified): the cytotoxicity at 10 µM is -9.23%.

As for `Cc1nc(C)c2c(n1)CCN(C(=O)CC1CC1)CC2`, the cytotoxicity at 10 µM worked out at 2.34%.

With `Cc1n[nH]c(C)c1CC(=O)N1CCN(C)C2(CCNC(=O)CC2)C1` (stereo unspecified), the cytotoxicity at 10 µM is 2.65%.

As for `Cc1nn(C)c2nc(NCCN3CCCC(C(N)=O)C3)sc12` (stereo unspecified), the cytotoxicity at 10 µM turned out to be 0.739%.

With `Cc1cc(C)n2ncc(CN3CCC(Cn4cc(CO)nn4)CC3)c2n1`, the cytotoxicity at 10 µM was found to be 7.85%.

With `CN(CCc1ccccn1)C(=O)C1Cc2ccccc2CN1C` (stereo unspecified), the cytotoxicity at 10 µM stood at 1.47%.

Regarding `Cc1ccsc1-c1nccn1CCS(=O)(=O)N1CCCC1`, the cytotoxicity at 10 µM was -3.67%.

`CCC[C@@H]1CN(C(=O)c2cc3ccccc3s2)C[C@H]1NS(C)(=O)=O`: the cytotoxicity at 10 µM is -9.53%.

In the case of `Cc1ccc(-c2c(-c3ccccc3)ncn2CCCN2CCOCC2)o1`, the cytotoxicity at 10 µM was 6.23%.

For the compound `C[C@@H]1CN(Cc2ccncc2)C[C@]1(C)O`, the cytotoxicity at 10 µM turned out to be 1.6%.

With `COC(=O)N1CCN(c2ncnc3nc(C)cc(C)c23)CC1`, the cytotoxicity at 10 µM is -15.2%.

With `Cc1noc(C)c1CN(C)c1nc(C2CCCC2)nc2c1cnn2C`, the cytotoxicity at 10 µM was found to be 22.2%.

Turning to `O=C(NCc1cccnc1-n1cncn1)C1CC2(CCNCC2)CN1` (stereo unspecified), the cytotoxicity at 10 µM is 2.08%.

As for `COCCc1noc(CNC2CCCC(C)(C)C2)n1` (stereo unspecified), the cytotoxicity at 10 µM was -0.475%.

For `N#Cc1cccc(S(=O)(=O)N2CCCCC2CCN2CCCC2=O)c1` (stereo unspecified), the cytotoxicity at 10 µM is -16.9%.

Consider `CCN(CC)c1ccc(-c2nc(-c3cccc(OC)c3OC)no2)cn1`, for which the cytotoxicity at 10 µM worked out at 20%.

In the case of `CCCc1nc(C)cc(N2CCC3(CCC(=O)N(CCOC)C3)CC2)n1`, the cytotoxicity at 10 µM was determined as 9.51%.

`Cc1cc2c(=O)n3c(nc2s1)CCN(C(=O)c1ccncc1)CC3`: the cytotoxicity at 10 µM was found to be 1.08%.

For the compound `O=C(Nc1ccc(CCN2CCC(O)CC2)cc1)C1CCCOC1` (stereo unspecified), the cytotoxicity at 10 µM is -4.81%.

For the compound `COc1ccccc1COCC(O)CN1CC(n2cccn2)C1` (stereo unspecified), the cytotoxicity at 10 µM was -6.25%.

As to `CCc1csc(C2CCCN(C(=O)C3=NN(CC)C(=O)CC3)C2)n1` (stereo unspecified), the cytotoxicity at 10 µM was -6.26%.

`Cc1noc(C)c1C(=O)NCC(O)c1ccc(F)cc1F` (stereo unspecified): the cytotoxicity at 10 µM is -3.56%.

For the compound `COc1ccc(C(O)CNC(=O)NCc2csc(C)n2)cc1` (stereo unspecified), the cytotoxicity at 10 µM is -6.12%.

Turning to `NC(=O)COc1cccc(C(=O)N2CCCC(n3cccn3)C2)c1` (stereo unspecified), the cytotoxicity at 10 µM was -4.86%.

For `Cc1nc(C)c(CC(=O)Nc2nnc(C)s2)c(=O)[nH]1`, the cytotoxicity at 10 µM was -2.17%.

On to `Cn1cc(Cl)cc1C(=O)N1CCCN(Cc2cccs2)CC1`, for which the cytotoxicity at 10 µM was -5.82%.

`CN(Cc1nc(-c2ccco2)no1)C1CCCN(c2cccnn2)C1` (stereo unspecified): the cytotoxicity at 10 µM was -7.72%.

On to `Fc1cccc(-c2nc(CN3CCCCC3Cn3cncn3)co2)c1` (stereo unspecified), for which the cytotoxicity at 10 µM is -12.8%.

`CCS(=O)(=O)c1ccccc1C(=O)NCc1ccnc(N(C)C)c1`: the cytotoxicity at 10 µM was -3.92%.

Consider `CCc1nc(CN(C)C2CCN(CCNS(=O)(=O)CC)C2)no1` (stereo unspecified), for which the cytotoxicity at 10 µM was -2.14%.

On to `c1ccc(-c2nc(CN3CCCC(Cn4cncn4)C3)co2)cc1` (stereo unspecified), for which the cytotoxicity at 10 µM turned out to be 3.18%.

As to `Cc1nc(C)n(C2CCCN(C(=O)c3cc4ccccc4n3C)C2)n1` (stereo unspecified), the cytotoxicity at 10 µM is -4.5%.

`NC(=O)CN1CC(c2nc(C3CC3)no2)C1`: the cytotoxicity at 10 µM was 5.62%.

Consider `CN(C)C(=O)CO[C@@H]1CC[C@H]2[C@H]1OCCN2c1ncccn1`, for which the cytotoxicity at 10 µM is -6.96%.

Turning to `Cc1nc(CN2C(=O)C[C@H]3[C@H]2CCN3C2CCOCC2)cs1`, the cytotoxicity at 10 µM was -7.87%.

Turning to `c1nc2c(c(-c3ccsc3)n1)CCN(Cc1ccoc1)CC2`, the cytotoxicity at 10 µM was -11.4%.

For `O=C(O)c1cc(NS(=O)(=O)c2ccc(Cl)s2)ccc1N1CCOCC1`, the cytotoxicity at 10 µM is -4.05%.

Turning to `CC1=N[C@@]2(CC[C@@H]3CN(Cc4ccccc4F)C[C@@H]32)C(=O)N1CC1CC1`, the cytotoxicity at 10 µM stood at 1.47%.

`CC(C)N1[C@H](Cn2cncn2)C[C@@H]2CN(c3ncccn3)CC[C@@H]21`: the cytotoxicity at 10 µM was 3.17%.

Regarding `CC(C)n1nc(CN(C)C)c2c1CN(CC1CC1)CC2`, the cytotoxicity at 10 µM was -3.15%.

For the compound `O=C(NC1CCC1)[C@H]1CCS(=O)(=O)[C@@H]2CN(CCc3ccccc3)C[C@H]12`, the cytotoxicity at 10 µM is -3.06%.

Take `C[C@H]1CN(Cc2cccc(F)c2)C[C@@]12CCN(CC(=O)N(C)C)C2=O`: the cytotoxicity at 10 µM is -7.13%.

Turning to `CC[C@H]1N(CC2CCC2)CCC[C@]12CCC(=O)N2Cc1ccncc1`, the cytotoxicity at 10 µM was -0.508%.

With `N#Cc1cccc(N2CC3(CCN(C(=O)c4cccnc4)C3)CC2=O)c1` (stereo unspecified), the cytotoxicity at 10 µM was determined as 0.925%.

Turning to `Cc1noc(C)c1CN1CCO[C@H]2CN(CC3CC3)C[C@H]21`, the cytotoxicity at 10 µM was -4.25%.

For `Cc1nc(N2CCCC2)nc2c1CCN(C(=O)CN(C)C)CC2`, the cytotoxicity at 10 µM is -5.73%.

As for `CC(C)N(C)Cc1nnc2n1CCN(CC1CC1)CC2`, the cytotoxicity at 10 µM came to 0.319%.

In the case of `CN(C)C(=O)N[C@@H]1CN(C2CCOCC2)[C@@H]2CCCO[C@@H]21`, the cytotoxicity at 10 µM was -4.08%.

Take `COCCN1C[C@@H](C)[C@@]2(COCCN(C(=O)c3cccs3)C2)C1`: the cytotoxicity at 10 µM was 9.7%.

For the compound `CN(C)c1nc2cn(C3CC(C)(C)NC(C)(C)C3)c(=O)c-2c[nH]1`, the cytotoxicity at 10 µM was 6.39%.
